Test results reported in ChEMBL document CHEMBL1129731, “The chemistry of pseudomonic acid. 17. Dual-action C-1 oxazole derivatives of pseudomonic acid having an extended spectrum of antibacterial activity” (J Med Chem, 1996).
In brackets after ≈: the same amount, converted by molar mass.

Experiments:
Bacteroides fragilis [1] = assay: compound was tested for antibacterial activity Bacteroides fragilis NCTC 10581.; type: functional
Enterobacter cloacae = assay: compound was tested for antibacterial activity against Ent. cloacae N1.; type: functional
Escherichia coli [2] = assay: compound was tested for antibacterial activity against Escherichia coli DC0.; type: functional
Escherichia coli [3] = assay: compound was tested for antibacterial activity against Escherichia coli DC2.; type: functional
Method in brief: (§1)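 Broth microdilution in Mueller–Hinton broth; overnight broth cultures added to final 5 × 10^5 cfu/mL; incubated 37 °C, 18 h. MIC (µg/mL) taken as lowest concentration inhibiting growth.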

Enterococcus faecalis = assay: compound was tested for antibacterial activity against Ent. faecalis I; type: functional; method in brief: as §1
Haemophilus influenzae = assay: compound was tested for antibacterial activity against Haemophilus influenzae Q1.; type: functional
Method in brief: (§2)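 Broth microdilution in Mueller–Hinton broth supplemented (final) with 5% heat-inactivated horse serum, 0.02 mg/mL hematin and 0.08 mg/mL NAD; inoculum 5 × 10^5 cfu/mL from overnight broth cultures; 37 °C for 18 h; MIC (µg/mL) read as lowest concentration inhibiting growth.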

Isoleucine--tRNA ligase [4] = biological target: T1, Isoleucine--tRNA ligase (Staphylococcus aureus, UniProt P41972); assay: Inhibitory activity against isoleucyl-tRNA synthetase (IRS) of Staphylococcus aureus; type: functional
T1 sequence (P41972 whole entry): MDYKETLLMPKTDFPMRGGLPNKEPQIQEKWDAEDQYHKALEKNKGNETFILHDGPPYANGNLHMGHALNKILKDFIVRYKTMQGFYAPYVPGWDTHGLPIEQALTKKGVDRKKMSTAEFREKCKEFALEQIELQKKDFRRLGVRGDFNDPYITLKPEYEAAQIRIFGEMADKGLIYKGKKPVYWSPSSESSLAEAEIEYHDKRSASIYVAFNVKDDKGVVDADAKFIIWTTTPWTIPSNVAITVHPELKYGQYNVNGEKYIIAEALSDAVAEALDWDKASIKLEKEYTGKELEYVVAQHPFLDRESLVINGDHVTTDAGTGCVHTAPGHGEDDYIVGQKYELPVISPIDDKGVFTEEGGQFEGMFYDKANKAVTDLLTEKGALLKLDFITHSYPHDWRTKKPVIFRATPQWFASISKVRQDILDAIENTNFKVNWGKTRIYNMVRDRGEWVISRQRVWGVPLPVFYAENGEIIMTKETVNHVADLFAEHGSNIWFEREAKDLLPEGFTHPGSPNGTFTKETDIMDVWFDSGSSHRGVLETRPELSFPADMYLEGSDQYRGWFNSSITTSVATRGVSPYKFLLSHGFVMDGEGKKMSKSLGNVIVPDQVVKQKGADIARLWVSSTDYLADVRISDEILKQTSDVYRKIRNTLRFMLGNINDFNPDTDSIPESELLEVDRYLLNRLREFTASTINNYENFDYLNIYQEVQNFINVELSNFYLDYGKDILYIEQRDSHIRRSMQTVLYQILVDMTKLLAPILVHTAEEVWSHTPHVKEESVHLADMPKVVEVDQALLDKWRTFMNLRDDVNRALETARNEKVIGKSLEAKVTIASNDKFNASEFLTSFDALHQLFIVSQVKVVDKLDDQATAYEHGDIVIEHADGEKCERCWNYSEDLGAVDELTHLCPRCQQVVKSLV

Klebsiella pneumoniae = assay: compound was tested for antibacterial activity against Klebsiella pneumoniae E70.; type: functional; method in brief: as §1
Moraxella catarrhalis = assay: compound was tested for antibacterial activity against Moraxella catarrhalis 1502.; type: functional; method in brief: as §2
Proteus mirabilis = assay: compound was tested for antibacterial activity against Pr. mirabilis C889.; type: functional; method in brief: as §1
Pseudomonas aeruginosa = assay: compound was tested for antibacterial activity against Pseudomonas aeruginosa K799 wt.; type: functional; method in brief: as §1
[5] = system: Staphylococcus epidermidis; assay: compound was tested for antibacterial activity aagainst Staphylococcus epidermidis PHLN 20.; type: functional; method in brief: as §1
Streptococcus pneumoniae = assay: compound was tested for antibacterial activity against Strep. pneumoniae 1761.; type: functional; method in brief: as §2
Staphylococcus aureus [6] = assay: compound was tested for antibacterial activity against Staphylococcus aureus F 89.; type: functional; method in brief: as §1
Staphylococcus aureus [7] = assay: compound was tested for antibacterial activity against Staphylococcus aureus NCTC 6571.; type: functional; method in brief: as §1
Streptococcus pyogenes = assay: compound was tested for antibacterial activity against Streptococcus pyogenes CN10.; type: functional; method in brief: as §2
Staphylococcus aureus [8] = assay: compound was tested for antibacterial activity against Staphylococcus aureus C 37.; type: functional
Bacteroides fragilis [9] = assay: compound was tested for antibacterial activity against Bacteroides fragilis NCTC 10581.; type: functional
Isoleucine--tRNA ligase [10] = biological target: T1, Isoleucine--tRNA ligase; assay: Inhibitory activity against isoleucyl-tRNA synthetase (IRS) of Staphylococcus aureus 11481
Isoleucine--tRNA ligase [11] = biological target: T1, Isoleucine--tRNA ligase; assay: Inhibitory activity against isoleucyl-tRNA synthetase (IRS) of Staphylococcus aureus C 7
Staphylococcus aureus [12] = assay: Minimum inhibitory concentration against Staphylococcus aureus C 7; type: functional; method in brief: as §1
[13] = system: Isoleucine--tRNA ligase (Staphylococcus aureus); assay: Inhibitory activity against isoleucyl-tRNA synthetase (IRS) of Staphylococcus aureus NCTC 6571
[14] = biological target: Isoleucine--tRNA ligase, Staphylococcus aureus (UniProt P41972); assay: compound was tested for inhibitory activity of isoleucyl-tRNA synthetase (IRS).
Mus musculus [15] = assay: Total […] dose against Staphylococcus aureus after sc administration (1+5 hr post infection) to mouse; settings: in vivo
Isoleucine--tRNA ligase [16] = biological target: T1, Isoleucine--tRNA ligase; assay: compound was tested for inhibitory activity of isoleucyl-tRNA synthetase (IRS).; type: functional
[17] = Pharmacokinetic parameter Cmax was determined in blood level in mouse after oral administration.; type: ADME, organism-based; parameters: route oral
Method in brief: (§3)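 CD1 male mice (18–22 g), nonfasted, groups of five; 50 mg/kg in 0.2 mL, dissolved in 10% ethanol then diluted 1:9 with 1% HPMC in water (po) or PBS pH 7.3 (sc). Blood sampled 5–240 min; levels by Bacillus subtilis agar bioassay (pH 7.0, 30 °C overnight) against standards in heparinized mouse blood.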

Mus musculus [18] = assay: Pharmacokinetic parameter Cmax was determined in blood level in mouse after subcutaneous administration.; type: ADME, organism-based; parameters: route subcutaneous; settings: in vivo, sc; method in brief: as §3
Mus musculus [19] = assay: Pharmacokinetic parameter AUC was determined in blood level in mouse after oral administration.; type: ADME, organism-based; settings: in vivo; method in brief: as §3
Mus musculus [20] = assay: Pharmacokinetic parameter AUC was determined in blood level in mouse after subcutaneous administration.; type: ADME, organism-based; settings: in vivo, sc; method in brief: as §3
Mus musculus [21] = assay: Total […] dose against Staphylococcus aureus after […] administration (1+5 hr post infection) to mouse; type: organism-based; settings: in vivo, po
Method in brief: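 CD1 male mice, groups of five, infected ip with S. aureus Smith, 1.3 × 10^10 cfu (po groups) or 5 × 10^9 cfu (sc groups); dosed po or sc at 1 + 5 h postinfection, 0.2 mL/mouse. CD50 = total dose protecting 50% of mice from death, scored day 2 postinfection.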

[22] = Pharmacokinetic parameter Tmax was determined in blood level in mouse after oral administration.; type: ADME, organism-based; method in brief: as §3
[23] = Pharmacokinetic parameter Tmax was determined in blood level in mouse after subcutaneous administration.; type: ADME, organism-based; settings: sc; method in brief: as §3

MIC (Bacteroides fragilis [1]) | MIC (Enterobacter cloacae) | MIC (Escherichia coli [2]) | MIC (Escherichia coli [3]) | MIC (Enterococcus faecalis) | MIC (Haemophilus influenzae) | MIC (Klebsiella pneumoniae) | MIC (Moraxella catarrhalis) | MIC (Proteus mirabilis) | MIC (Pseudomonas aeruginosa) | MIC [5] | MIC (Streptococcus pneumoniae) | MIC (Staphylococcus aureus [6]) | MIC (Staphylococcus aureus [7]) | MIC (Streptococcus pyogenes) | MIC (Staphylococcus aureus [8]) | Structure (SMILES) | CD50 (Mus musculus [15]) | also measured
16 mg/L (≈ 32.4 µM) | 16 mg/L (≈ 32.4 µM) | 32 mg/L (≈ 64.7 µM) | < 0.06 mg/L | 32 mg/L (≈ 64.7 µM) | < 0.06 mg/L | 64 mg/L (≈ 129 µM) | 0.125 mg/L (≈ 0.253 µM) | 64 mg/L (≈ 129 µM) | > 64 mg/L | 0.125 mg/L (≈ 0.253 µM) | < 0.06 mg/L | 64 mg/L (≈ 129 µM) | 0.125 mg/L (≈ 0.253 µM) | < 0.06 mg/L | 32 mg/L (≈ 64.7 µM) | C/C(=C\c1ncc(-c2csc([N+](=O)[O-])c2)o1)C[C@@H]1OC[C@H](C[C@@H]2O[C@H]2[C@@H](C)[C@H](C)O)[C@@H](O)[C@H]1O |  | IC50 (Isoleucine--tRNA ligase [4]): 0.00445 µM
 |  |  | 0.13 mg/L (≈ 0.26 µM) | 32 mg/L (≈ 63.9 µM) | < 0.06 mg/L | > 64 mg/L | 0.5 mg/L (≈ 0.999 µM) | > 64 mg/L | > 64 mg/L | 0.125 mg/L (≈ 0.25 µM) | < 0.06 mg/L | > 64 mg/L | < 0.06 mg/L | < 0.06 mg/L |  | C/C(=C\C(=O)OCCCCCCCCC(=O)O)C[C@@H]1OC[C@H](C[C@@H]2O[C@H]2[C@@H](C)[C@H](C)O)[C@@H](O)[C@H]1O [MUPIROCIN] |  | MIC (Bacteroides fragilis [9]): > 64 mg/L; IC50 (Isoleucine--tRNA ligase [10]): 0.28 µM; IC50 (Isoleucine--tRNA ligase [11]): 39.9 µM; MIC (Staphylococcus aureus [12]): > 2050 mg/L; IC50 [13]: 0.0008 mg/L (≈ 0.0016 µM)
0.5 mg/L (≈ 1.02 µM) | > 64 mg/L | > 64 mg/L | 1 mg/L (≈ 2.03 µM) | 64 mg/L (≈ 130 µM) | < 0.06 mg/L | > 64 mg/L | 0.25 mg/L (≈ 0.508 µM) | > 64 mg/L | > 64 mg/L | < 0.06 mg/L | 0.5 mg/L (≈ 1.02 µM) | > 64 mg/L | 2 mg/L (≈ 4.06 µM) | 0.25 mg/L (≈ 0.508 µM) | > 64 mg/L | C/C(=C\c1ncc(-c2ncc([N+](=O)[O-])n2C)o1)C[C@@H]1OC[C@H](C[C@@H]2O[C@H]2[C@@H](C)[C@H](C)O)[C@@H](O)[C@H]1O |  | IC50 [14]: 0.0007 mg/L (≈ 0.00142 µM)
 |  |  |  |  |  |  |  |  |  |  |  |  |  |  |  | CN[C@H](CC(C)C)C(=O)N[C@H]1C(=O)N[C@@H](CC(N)=O)C(=O)N[C@H]2C(=O)N[C@H]3C(=O)N[C@H](C(=O)N[C@H](C(=O)O)c4cc(O)cc(O)c4-c4cc3ccc4O)[C@H](O)c3ccc(c(Cl)c3)Oc3cc2cc(c3O[C@@H]2O[C@H](CO)[C@@H](O)[C@H](O)[C@H]2O[C@H]2C[C@](C)(N)[C@H](O)[C@H](C)O2)Oc2ccc(cc2Cl)[C@H]1O [VANCOMYCIN] | 3.8 mg/kg | 
2 mg/L (≈ 4.18 µM) | 4 mg/L (≈ 8.36 µM) | 16 mg/L (≈ 33.4 µM) | < 0.06 mg/L | 16 mg/L (≈ 33.4 µM) | < 0.06 mg/L | > 64 mg/L | < 0.06 mg/L | > 64 mg/L | > 64 mg/L | < 0.06 mg/L | < 0.06 mg/L | 4 mg/L (≈ 8.36 µM) | < 0.06 mg/L | < 0.06 mg/L | 4 mg/L (≈ 8.36 µM) | C/C(=C\c1ncc(-c2ccc([N+](=O)[O-])o2)o1)C[C@@H]1OC[C@H](C[C@@H]2O[C@H]2[C@@H](C)[C@H](C)O)[C@@H](O)[C@H]1O | 1.2 mg/kg | IC50 (Isoleucine--tRNA ligase [16]): 400 mg/L (≈ 836 µM); Cmax [17]: 28.7 µg/mL; Cmax (Mus musculus [18]): 30.5 µg/mL; AUC (Mus musculus [19]): 1734 ug m-1 min-1; AUC (Mus musculus [20]): 2407 ug m-1 min-1; CD50 (Mus musculus [21]): 3.2 mg/kg; Tmax [22]: 15 min; Tmax [23]: 5 min
